How the values were obtained:
Rattus norvegicus [1] = test: The compound was tested for ataxia after intracerebroventricular introduction in the rat; type: functional
Method in brief: (§1)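 Sprague–Dawley rats (~200 g), caged singly, adapted ≥1 h, each used once. Intracerebroventricular dosing. Scored on the Sturgeon PCP rating scale immediately, at 2.5 and 5 min, then every 5 min until back to control. Dose–response built from peak-effect ratings, ≥18 rats per curve. ED50 (nmol/rat) and confidence limits by computerized Finney assay.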

[2] = biological target: Glutamate receptor ionotropic, NMDA 2C (Rattus norvegicus, UniProt Q00961); test: Binding affinity of compound against Phencyclidine receptor by displacement of [3H]TCP; details: read-out: Ki app
Glutamate receptor ionotropic, NMDA 2C, sequence (Q00961 whole entry): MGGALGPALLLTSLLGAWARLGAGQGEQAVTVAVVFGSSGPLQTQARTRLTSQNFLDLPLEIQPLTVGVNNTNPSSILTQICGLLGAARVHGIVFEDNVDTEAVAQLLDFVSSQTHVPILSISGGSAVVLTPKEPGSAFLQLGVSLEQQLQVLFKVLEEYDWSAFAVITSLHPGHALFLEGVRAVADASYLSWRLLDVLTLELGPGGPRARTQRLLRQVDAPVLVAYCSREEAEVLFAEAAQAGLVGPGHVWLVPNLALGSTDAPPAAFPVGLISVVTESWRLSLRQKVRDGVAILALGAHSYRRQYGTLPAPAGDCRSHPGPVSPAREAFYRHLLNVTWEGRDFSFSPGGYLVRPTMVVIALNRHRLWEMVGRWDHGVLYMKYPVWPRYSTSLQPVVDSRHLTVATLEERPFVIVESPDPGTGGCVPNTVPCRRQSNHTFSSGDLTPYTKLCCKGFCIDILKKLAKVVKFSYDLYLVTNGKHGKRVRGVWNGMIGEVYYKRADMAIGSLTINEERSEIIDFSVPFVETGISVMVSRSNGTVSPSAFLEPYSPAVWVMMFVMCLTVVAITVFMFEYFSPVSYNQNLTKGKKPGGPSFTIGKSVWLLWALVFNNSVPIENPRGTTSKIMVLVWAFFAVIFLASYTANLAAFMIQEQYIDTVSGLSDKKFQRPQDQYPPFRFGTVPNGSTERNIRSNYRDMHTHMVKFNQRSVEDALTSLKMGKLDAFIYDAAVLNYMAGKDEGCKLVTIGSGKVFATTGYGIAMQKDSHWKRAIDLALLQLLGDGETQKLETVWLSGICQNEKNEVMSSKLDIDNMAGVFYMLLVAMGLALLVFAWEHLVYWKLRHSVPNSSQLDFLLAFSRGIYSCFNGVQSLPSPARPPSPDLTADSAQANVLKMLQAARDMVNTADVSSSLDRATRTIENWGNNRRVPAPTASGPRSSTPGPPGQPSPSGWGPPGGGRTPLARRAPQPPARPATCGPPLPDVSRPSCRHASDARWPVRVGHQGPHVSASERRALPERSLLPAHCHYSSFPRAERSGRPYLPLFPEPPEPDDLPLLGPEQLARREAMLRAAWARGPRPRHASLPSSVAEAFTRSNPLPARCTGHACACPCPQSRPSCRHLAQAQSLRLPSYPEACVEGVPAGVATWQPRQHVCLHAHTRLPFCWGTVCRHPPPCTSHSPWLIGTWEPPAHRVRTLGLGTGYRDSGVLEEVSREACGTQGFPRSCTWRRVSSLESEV
Method in brief: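 Membrane preparation incubated in triplicate with 2 nM [3H]TCP plus varying displacer levels in 5 mM Tris-HCl pH 7.4, 1 h, room temperature. Filtered on filters presoaked in 0.5% polyethylenimine, rinsed with Tris buffer, counted by liquid scintillation. Specific binding defined with 10 μM TCP. Mean ±SEM of at least three experiments.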

Rattus norvegicus [3] = test: The compound was tested for its stereotyped behavior after intracerebroventricular introduction in the rat; type: functional; method in brief: as §1

c1ccc([C@@H](C2CC3CC3C2)N2CCCCC2)cc1 (some centres undefined)
ED50 (Rattus norvegicus [1]): 300 nM
Ki [2]: 680 nM
ED50 (Rattus norvegicus [3]): 310 nM

c1ccc([C@H](C2CC3CC3C2)N2CCCCC2)cc1 (some centres undefined)
ED50 (Rattus norvegicus [1]): 450 nM
Ki [2]: 630 nM
ED50 (Rattus norvegicus [3]): 400 nM

c1ccc(C2(N3CCCCC3)CCCCC2)cc1 [PHENCYCLIDINE]
ED50 (Rattus norvegicus [1]): 210 nM
Ki [2]: 91 nM
ED50 (Rattus norvegicus [3]): 150 nM
